UCH37 inh: human UCH37 deubiquitinating enzyme inhibition; Q9Y5K5; purified proteasome/UCH37, Ub-AMC cleavage fluorescence; inhibition, % (concentration not given with the values); 330,000 tested, 0.33% active; AID 588478;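 active = mean inhibition over replicate wells above about 20%, limit read from the data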;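 also: 0% = compound-free wells with enzyme and 100% = wells lacking proteasome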
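Schedule: 30 min plus 25 min, room temperature / Material: human UCH37 within purified proteasomes / Technique: AMC fluorescence intensity at 355/460 nm / Buffer or medium: pH 7.4 Tris-HCl (50 mM) with ovalbumin, ATP-MgCl2, DTT / Controls: wells without proteasome as full block, compound-free enzyme plus substrate as uninhibited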
Calb FLC: C. albicans growth modulation with fluconazole. C. albicans CaCi-2 + fluconazole, Alamar Blue growth, 48 h. 300,000 tested, 0.57% active. growth inhibition, % (test concentration not listed). AID 1979;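 active = growth inhibition above about 58% in most replicates, limit read from the data, passing the limit was not always enough; inconclusive = exactly half the replicates above a set limit; inactive = most replicates below a set limit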;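 also: all wells also contain fluconazole at 8 µg/ml as a sub-toxic cotreatment; 0% = median of DMSO wells and 100% = median of geldanamycin control wells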
ATG4B inh: inhibitors of human ATG4B cysteine protease; ATG4B cleavage of LC3-PLA2, NBD-HPC fluorescence, 1 h; 340,000 tested, 0.51% active; inhibition, % at 8.33 µM; in the data active = inhibition above about 40%
Target sequence (Q9Y4P1 whole entry, looked up): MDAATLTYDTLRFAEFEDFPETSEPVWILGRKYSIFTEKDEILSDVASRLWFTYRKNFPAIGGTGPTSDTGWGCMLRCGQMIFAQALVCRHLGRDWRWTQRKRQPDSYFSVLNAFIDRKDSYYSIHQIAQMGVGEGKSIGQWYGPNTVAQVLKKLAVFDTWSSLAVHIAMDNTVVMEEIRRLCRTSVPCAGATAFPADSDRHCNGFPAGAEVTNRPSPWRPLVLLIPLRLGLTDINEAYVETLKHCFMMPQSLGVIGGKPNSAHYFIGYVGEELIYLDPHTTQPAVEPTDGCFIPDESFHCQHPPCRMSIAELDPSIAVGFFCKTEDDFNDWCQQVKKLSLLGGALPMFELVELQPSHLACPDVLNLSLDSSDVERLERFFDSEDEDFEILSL
NALP3 yeast inh: blocks the NALP3 inflammasome reconstituted in yeast; AID 2825; Yeast reconstituted NLRP3/ASC/caspase-1, beta-gal luminescence, 24 h; inhibition, % at 10 µM; 330,000 tested, 0.39% active;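 active = inhibition of 50% or more; inactive = inhibition below 50%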;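 also: plate controls were induced DMSO wells for no effect and uninduced yeast grown without galactose for full effect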
NALP1 inh: blocks the NALP1 inflammasome reconstituted in yeast. 280,000 tested, 0.61% active. S. cerevisiae NALP1/ASC/caspase-1 growth, X-gal OD620, 72 h. inhibition, % at 10 µM; in the data active = inhibition mostly above about 24%, no sharp cut-off; inactive = mostly below about 32%
ALR inh: inhibitors of human sulfhydryl oxidase ALR | P55789 | purified ALR, DTT oxidation, H2O2 HRP-luminol luminescence | inhibition, % (concentration not given with the values) | 290,000 tested, 3.8% active | AID 485317;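 active = mean replicate inhibition above about 79%, with every replicate also reaching it, limit read from the data; inconclusive = only one of the two criteria met; inactive = mean below limit and not every replicate reaching it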
Target sequence (P55789 whole entry, looked up): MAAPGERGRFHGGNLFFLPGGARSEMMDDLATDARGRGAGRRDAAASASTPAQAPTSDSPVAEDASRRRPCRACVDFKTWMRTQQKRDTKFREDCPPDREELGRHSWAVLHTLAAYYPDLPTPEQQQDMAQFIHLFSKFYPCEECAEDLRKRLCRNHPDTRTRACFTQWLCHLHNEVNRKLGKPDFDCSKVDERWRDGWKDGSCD
An asterisk follows results filed as active; ? = inconclusive; . = not tested or not shown. Rows were chosen to be rich in hits. Some 4.8% of all compounds tested hit in one or more screens of this group.

SMILES	UCH37 inh	Calb FLC	ATG4B inh	NALP3 yeast inh	NALP1 inh	ALR inh
CC(/C=C/c1ccco1)=N\NC(=O)CNc1ccc2ccccc2c1	.	116*	-12	17	20*	-17
Cc1ccc(NC(=O)CON=Cc2ccc(N(C)C)cc2)cc1	-2	.	.	.	.	.
Cc1ccccc1C=NNc1ncnc2nc[nH]c12	9	.	.	.	.	.
Cc1ccc(CN2CCN(CC(=O)NN=Cc3c[nH]c4ccccc34)CC2)cc1	6	.	.	.	.	.
NC(=S)N=Nc1c(O)n(Cc2ccccc2)c2ccccc12	6	-10	2	-1	17	2
O=C(CSc1ccc2ccccc2c1)NCCCN1CCCC1=O	2	-16	-6	19	-6	100*
CN(C)c1ccc(/C=N/NC(=O)CCC(=O)NCc2ccccc2)cc1	.	0	1	10	8	87*
CC(C)c1ccc(/C=C2\CC/C(=C\C=N\N(C)C)C2=O)cc1	.	9	0	7	44*	96*
COc1ccc(NS(=O)(=O)c2cccc(C(=O)NN=Cc3ccc4c(c3)OCCO4)c2)cc1	-4	.	.	.	.	.
CC(=NNC(=O)c1nnn(-c2nonc2N)c1-c1ccc2c(c1)OCO2)c1ccc(C)cc1	-10	.	.	.	.	.
CCCC(=O)NC(c1ccc(N(C)C)cc1)c1ccc2cccnc2c1O (centres undefined)	.	92*	4	14	-5	90*
CC(C)c1ccc(NC2CCCN(C(=O)CCN3CCCO3)C2)cc1 (centres undefined)	2	2	4	7	33	67
Nc1cccc(/C=C/c2ccncc2)c1	3	-5	-2	-1	13	99*
O=c1[nH]n2c(C(F)(F)F)cc(C3CC3)nc2c1N=Nc1ccccc1	13	88*	-5	20	-14	.
C=CCNC(=O)/C(C#N)=C/c1ccc(C)o1	22*	-10	-2	24	5	-10
O=C(c1ccco1)N1CCN(C(=O)c2ccc(CS(=O)c3ccc(F)cc3)o2)CC1 (centres undefined)	3	-3	3	13	44*	1
CCOC(=O)C(C)C(C)=NNC(=O)CCC(=O)Nc1cc(C)ccc1C (centres undefined)	0	.	.	.	.	.
O=C(Nc1cccc(-n2cnnn2)c1)c1cc(Cl)nc(Cl)c1	1	6	7	16	26	-1
Cc1cccc(-c2cc3nc(C)cc(NCCCN(C)C)n3n2)c1	-10	-10	-9	-8	-4	-4
C=C(C)Cn1c(SCC(=O)NN=Cc2ccccc2OCC(=O)O)nnc1-c1ccc(Br)cc1	3	.	.	.	.	.
CC(=O)Nc1ccc(/C=N/Nc2nncc3ccccc23)cc1	.	14	-2	.	-10	.
Cc1ccccc1NC(=O)C(NC1CCCCC1)C(C)C (centres undefined)	1	8	-22	-23	4	99*
CC1CCN(C(=O)CSc2nc3ccccc3s2)CC1	.	7	-4	16	-9	99*
Cc1cccc(N2CCN(C(=O)c3ccc(CS(=O)Cc4cccc(Cl)c4)o3)CC2)c1C (centres undefined)	-1	22	23	8	19	100*
CCC(c1nnnn1C1CCCC1)N1CCN(c2ccccc2F)CC1 (centres undefined)	2	1	-4	16	11	0
SMILES	UCH37 inh	Calb FLC	ATG4B inh	NALP3 yeast inh	NALP1 inh	ALR inh
Cc1cc(C)cc(NC(=O)C2C3C=CC(O3)C2C(=O)O)c1 (centres undefined)	.	-3	6	7	12	7
COc1ccc(S(=O)(=O)n2[nH]c(=O)c(CCO)c2C)cc1	2	-3	-3	4	29*	-3
O=C(N/N=C/c1ccc(O)cc1)c1cc(C2CC2)[nH]n1	.	-7	-2	6	0	99*
CC(C)Cc1nnc(NC(=O)C23CC4CC(CC(C4)C2)C3)s1	4	4	3	21	-2	-8
O=C(O)c1ccc(C=NNC(=O)c2cc(-c3cccs3)nc3ccccc23)cc1	-177	.	.	.	.	.
Cc1cccc(-c2n[nH]c(=S)n2N=Cc2ccc(C)s2)c1	1	.	.	.	.	.
O=C(CON=C1CCCc2nonc21)Nc1ccccc1Cl	-1	.	.	.	.	.
Oc1ccccc1C(Nc1nccs1)c1ccc2cccnc2c1O (centres undefined)	-2	95*	8	10	-3	-5
Cc1ccc(C(=O)NCCCNC(=O)c2ccco2)cc1	1	-2	1	1	10	-13
O=C(c1ccc(CS(=O)Cc2ccccc2Cl)o1)N1CCN(C2CCCCC2)CC1 (centres undefined)	3	-1	-6	10	29	98*
O=C(CCc1ccccn1)N1CCCC(Nc2cccc(F)c2)C1 (centres undefined)	1	10	26	21	9	51
CC(=O)Nc1ccc(O)cc1	2	.	-20	7	.	99*
O=C(O)c1ccc(N/N=C2/CCCc3ccccc32)cc1	.	7	-1	17	-9	98*
COc1ccc(-c2n[nH]c(=S)n2-c2ccc3c(c2)OCCO3)cc1	0	26	5	9	13	91*
CCOC(=O)c1c(N)ssc1=S	0	-4	-3	6	19	68
CCN(CC)c1ccc(NC(=O)CSc2nnc3nc(C)cc(C)n23)cc1	1	1	-7	10	6	99*
O=C(O)CCn1c(CO)nc2ccccc21	4	31	-10	15	2	-4
COc1ccc(C(=O)CC(SCC(NC(C)=O)C(=O)O)c2ccc(Cl)cc2)cc1OC (centres undefined)	3	36	-4	2	9	92*
CCCCNC(=O)c1cc2c(=O)n(CC)c3ccccc3c2s1	-24	-2	5	25	28	.
CC(=O)Nc1ccc(NC(=O)COC(=O)CCc2nc3ccccc3s2)cc1	2	?	-15	22	-7	-4
Cn1c(NCc2cccc(Br)c2)nc2ccccc21	1	6	-5	25	30	93*
Cc1cc(C)c(O)c(-c2cc(C(=O)NCc3ccccc3)[nH]n2)c1	2	-5	22	37	7	5
O=C(CSc1ccc(Cl)cc1)NN=Cc1cccnc1	4	.	.	.	.	.
Nc1nc(SCC(=O)c2cc3ccccc3o2)n[nH]1	2	-10	-6	-2	22*	98*
O=C(c1oc2ccccc2c1N1CCCCC1)N1CCCCC1	2	-1	6	-4	-1	99*
CN1CCC(Oc2ccccc2Sc2ccc(C(F)(F)F)cc2)CC1	-15	0	2	18	43	-67
CCOC(=O)N1CCN(C(=O)c2ccc(CS(=O)Cc3ccccc3Cl)o2)CC1 (centres undefined)	2	-19	-8	17	12	?
O=[N+]([O-])c1ccc(N/N=C/c2ccc(O)c(O)c2O)c(S(=O)(=O)N2CCOCC2)c1	.	100*	-5	27	13	.
Oc1cc(Nc2cccnc2)cc2cccnc12	0	.	-10	15	.	90*

Bioassay records deposited in PubChem BioAssay by several laboratories.
